# Laboratory results reported in ChEMBL document CHEMBL3526002, “Tissue distribution and identification of radioactivity components at elimination phase after oral administration of [¹⁴C]CS-1036, an α-amylase inhibitor, to rats” (Drug Metab Dispos, 2013).
# Tests used:
# Type in all cases: ADME, organism-based
# Set-up in all cases: dose 5 mg/kg, dosed compound name [14C]CS-1036, route oral
# Settings in all cases: in vivo
# Thymus [1] = assay: Drug uptake in albino F344/DuCrlCrlj rat thymus at 5 mg/kg, po after 4 hrs by liquid scintillation counting
# Zone of skin [2] = assay: Drug uptake in albino F344/DuCrlCrlj rat skin at 5 mg/kg, po after 8 hrs by liquid scintillation counting
# Stomach = assay: Drug uptake in albino F344/DuCrlCrlj rat stomach at 5 mg/kg, po after 8 hrs by liquid scintillation counting
# Plasma = assay: Drug uptake in albino F344/DuCrlCrlj rat plasma assessed as ng equivalent of CS-1036 at 5 mg/kg, po after 1 hr by liquid scintillation counting
# [3] = Drug uptake in albino F344/DuCrlCrlj rat eyeball assessed as ng equivalent of CS-1036 at 5 mg/kg, po after 1 hr by liquid scintillation counting
# Harderian gland [4] = assay: Drug uptake in albino F344/DuCrlCrlj rat harderian gland assessed as ng equivalent of CS-1036 at 5 mg/kg, po after 1 hr by liquid scintillation counting
# Large intestine = assay: Drug uptake in albino F344/DuCrlCrlj rat large intestine assessed as ng equivalent of CS-1036 at 5 mg/kg, po after 1 hr by liquid scintillation counting
# Harderian gland [5] = assay: Drug uptake in albino F344/DuCrlCrlj rat harderian gland assessed as ng equivalent of CS-1036 at 5 mg/kg, po after 72 hrs by liquid scintillation counting
# [6] = Drug uptake in albino F344/DuCrlCrlj rat trachea at 5 mg/kg, po after 24 hrs by liquid scintillation counting
# Thymus [7] = assay: Drug uptake in albino F344/DuCrlCrlj rat thymus at 5 mg/kg, po after 24 hrs by liquid scintillation counting
# Blood = assay: Drug uptake in albino F344/DuCrlCrlj rat blood at 5 mg/kg, po after 1 hr by liquid scintillation counting
# Summary of the method: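 Male F344/DuCrlCrlj rats (159–167 g; n = 3 per time point) received a single oral dose of [14C]CS-1036 at 5 mg/kg. Blood was taken from the abdominal aorta at 1, 4, 8, 24, 72, 168 and 336 h. Radioactivity was counted by LSC with external-standard efficiency correction. Results were converted to ng equivalent of CS-1036/ml using specific activity and sample volume, and reported as mean + S.D.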
# Small intestine [8] = assay: Drug uptake in albino F344/DuCrlCrlj rat small intestine assessed as ng equivalent of CS-1036 at 5 mg/kg, po after 4 hrs by liquid scintillation counting
# Cerebellum = assay: Drug uptake in albino F344/DuCrlCrlj rat cerebellum assessed as ng equivalent of CS-1036 at 5 mg/kg, po after 336 hrs by liquid scintillation counting
# Thymus [9] = assay: Drug uptake in albino F344/DuCrlCrlj rat thymus assessed as ng equivalent of CS-1036 at 5 mg/kg, po after 336 hrs by liquid scintillation counting
# Zone of skin [10] = assay: Drug uptake in albino F344/DuCrlCrlj rat skin at 5 mg/kg, po after 1 hr by liquid scintillation counting
# Aorta = assay: Drug uptake in albino F344/DuCrlCrlj rat aorta at 5 mg/kg, po after 1 hr by liquid scintillation counting
# Small intestine [11] = assay: Drug uptake in albino F344/DuCrlCrlj rat small intestine assessed as ng equivalent of CS-1036 at 5 mg/kg, po after 8 hrs by liquid scintillation counting
# Heart = assay: Drug uptake in albino F344/DuCrlCrlj rat heart assessed as ng equivalent of CS-1036 at 5 mg/kg, po after 24 hrs by liquid scintillation counting
compound,measurement,setting,value
C[C@H]1O[C@@H](O[C@H]2[C@H](O)[C@@H](O)[C@@H](O[14C@H]3[14C@H](O)[14CH2]N[14C@@H]3[14CH2]O)O[C@@H]2CO)[C@H](O)[C@@H](O)[C@@H]1O,Radiolabel recovery,Thymus [1],22 ngequiv/g
same,Radiolabel recovery,Zone of skin [2],60.3 ngequiv/g
same,Radiolabel recovery,Stomach,135 ngequiv/g
same,Radiolabel recovery,Plasma,12.7 ngequiv/ml
same,Radiolabel recovery,[3],3.2 ngequiv/g
same,Radiolabel recovery,Harderian gland [4],4.3 ngequiv/g
same,Radiolabel recovery,Large intestine,1080 ngequiv/g
same,Radiolabel recovery,Harderian gland [5],67 ngequiv/g
same,Radiolabel recovery,[6],43.2 ngequiv/g
same,Radiolabel recovery,Thymus [7],53.3 ngequiv/g
same,Radiolabel recovery,Blood,60.5 ngequiv/ml
same,Radiolabel recovery,Small intestine [8],903 ngequiv/g
same,Radiolabel recovery,Cerebellum,3.05 ngequiv/g
same,Radiolabel recovery,Thymus [9],1.96 ngequiv/g
same,Radiolabel recovery,Zone of skin [10],38.3 ngequiv/g
same,Radiolabel recovery,Aorta,50.6 ngequiv/g
same,Radiolabel recovery,Small intestine [11],36 ngequiv/g
same,Radiolabel recovery,Heart,4.4 ngequiv/g
